Source: paper PMC6445238 (Drug Design, Development and Therapy, 2019)

Key:
[1] = MAD study, safety and tolerability; format: in vivo, human; conditions: for Abdominal pain, number of subjects (%) / Anxiety, number of subjects (%) / Back pain, number of subjects (%) / Diarrhea, number of subjects (%) / Dizziness, number of subjects (%) / Epistaxis, number of subjects (%) / Erythema of eyelid, number of subjects (%) / Erythema, number of subjects (%) / Headache, number of subjects (%) / Hyperbilirubinemia, number of subjects (%) / Hyperhidrosis, number of subjects (%) / Hypoesthesia, number of subjects (%) / Insomnia, number of subjects (%) / Muscle hemorrhage, number of subjects (%) / Musculoskeletal stiffness, number of subjects (%) / Nausea, number of subjects (%) / Neck pain, number of subjects (%) / Oropharyngeal pain, number of subjects (%) / Subjects with any TEAEs, number of subjects (%) / Vomiting, number of subjects (%) / Abdominal discomfort, number of subjects (%): N=6
How it was run: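 MAD cohorts were 6 active and 2 placebo healthy males, dosed once daily for 7 days, confined day −1 to day 8, with follow-up on day 14. Safety was monitored by vital signs, clinical labs, 12-lead ECG, physical exams, and AEs reported by subjects or observed by investigators. AEs were coded with MedDRA 19.1. Counts are given as subjects with AEs, % of the safety population. Placebo subjects were pooled.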

[2] = 2 weeks, up to 1,000 mg/kg/day; cited from earlier work

Structure (SMILES): Cc1nn(Cc2ccc(Br)cc2)c(C)c1NC(=O)CSc1ccccc1 [KM-819]
- Abdominal pain, number of subjects (%) ([1]; 200 mg QD 7 days, elderly): 1 (16.7)
- Anxiety, number of subjects (%) ([1]; 200 mg QD 7 days, elderly): 0
- Back pain, number of subjects (%) ([1]; 200 mg QD 7 days, elderly): 2 (33.3)
- Diarrhea, number of subjects (%) ([1]; 200 mg QD 7 days, elderly): 1 (16.7)
- Dizziness, number of subjects (%) ([1]; 200 mg QD 7 days, elderly): 0
- Epistaxis, number of subjects (%) ([1]; 200 mg QD 7 days, elderly): 0
- Erythema of eyelid, number of subjects (%) ([1]; 200 mg QD 7 days, elderly): 0
- Erythema, number of subjects (%) ([1]; 200 mg QD 7 days, elderly): 0
- Headache, number of subjects (%) ([1]; 200 mg QD 7 days, elderly): 1 (16.7)
- Hyperbilirubinemia, number of subjects (%) ([1]; 200 mg QD 7 days, elderly): 0
- Hyperhidrosis, number of subjects (%) ([1]; 200 mg QD 7 days, elderly): 0
- Hypoesthesia, number of subjects (%) ([1]; 200 mg QD 7 days, elderly): 0
- Insomnia, number of subjects (%) ([1]; 200 mg QD 7 days, elderly): 1 (16.7)
- Muscle hemorrhage, number of subjects (%) ([1]; 200 mg QD 7 days, elderly): 1 (16.7)
- Musculoskeletal stiffness, number of subjects (%) ([1]; 200 mg QD 7 days, elderly): 0
- Nausea, number of subjects (%) ([1]; 200 mg QD 7 days, elderly): 0
- Neck pain, number of subjects (%) ([1]; 200 mg QD 7 days, elderly): 1 (16.7)
- Oropharyngeal pain, number of subjects (%) ([1]; 200 mg QD 7 days, elderly): 0
- Subjects with any TEAEs, number of subjects (%) ([1]; 200 mg QD 7 days, elderly): 3 (50.0)
- Vomiting, number of subjects (%) ([1]; 200 mg QD 7 days, elderly): 0
- Abdominal discomfort, number of subjects (%) ([1]; 200 mg QD 7 days, young): 1 (16.7)
- Abdominal pain, number of subjects (%) ([1]; 200 mg QD 7 days, young): 0
- Anxiety, number of subjects (%) ([1]; 200 mg QD 7 days, young): 0
- Back pain, number of subjects (%) ([1]; 200 mg QD 7 days, young): 1 (16.7)
- Diarrhea, number of subjects (%) ([1]; 200 mg QD 7 days, young): 0
- Dizziness, number of subjects (%) ([1]; 200 mg QD 7 days, young): 2 (33.3)
- Epistaxis, number of subjects (%) ([1]; 200 mg QD 7 days, young): 0
- Erythema of eyelid, number of subjects (%) ([1]; 200 mg QD 7 days, young): 0
- Erythema, number of subjects (%) ([1]; 200 mg QD 7 days, young): 0
- Headache, number of subjects (%) ([1]; 200 mg QD 7 days, young): 5 (83.3)
- Hyperbilirubinemia, number of subjects (%) ([1]; 200 mg QD 7 days, young): 1 (16.7)
- Hyperhidrosis, number of subjects (%) ([1]; 200 mg QD 7 days, young): 0
- Hypoesthesia, number of subjects (%) ([1]; 200 mg QD 7 days, young): 2 (33.3)
- Insomnia, number of subjects (%) ([1]; 200 mg QD 7 days, young): 0
- Muscle hemorrhage, number of subjects (%) ([1]; 200 mg QD 7 days, young): 0
- Musculoskeletal stiffness, number of subjects (%) ([1]; 200 mg QD 7 days, young): 1 (16.7)
- Nausea, number of subjects (%) ([1]; 200 mg QD 7 days, young): 4 (66.7)
- Neck pain, number of subjects (%) ([1]; 200 mg QD 7 days, young): 0
- Oropharyngeal pain, number of subjects (%) ([1]; 200 mg QD 7 days, young): 1 (16.7)
- Subjects with any TEAEs, number of subjects (%) ([1]; 200 mg QD 7 days, young): 5 (83.3)
- Vomiting, number of subjects (%) ([1]; 200 mg QD 7 days, young): 4 (66.7)
- Abdominal discomfort, number of subjects (%) ([1]; 400 mg QD 7 days, young): 0
- Abdominal pain, number of subjects (%) ([1]; 400 mg QD 7 days, young): 0
- Anxiety, number of subjects (%) ([1]; 400 mg QD 7 days, young): 0
- Back pain, number of subjects (%) ([1]; 400 mg QD 7 days, young): 1 (16.7)
- Diarrhea, number of subjects (%) ([1]; 400 mg QD 7 days, young): 0
- Dizziness, number of subjects (%) ([1]; 400 mg QD 7 days, young): 0
- Epistaxis, number of subjects (%) ([1]; 400 mg QD 7 days, young): 1 (16.7)
- Erythema of eyelid, number of subjects (%) ([1]; 400 mg QD 7 days, young): 1 (16.7)
- Erythema, number of subjects (%) ([1]; 400 mg QD 7 days, young): 0
- Headache, number of subjects (%) ([1]; 400 mg QD 7 days, young): 4 (66.7)
- Hyperbilirubinemia, number of subjects (%) ([1]; 400 mg QD 7 days, young): 0
- Hyperhidrosis, number of subjects (%) ([1]; 400 mg QD 7 days, young): 1 (16.7)
- Hypoesthesia, number of subjects (%) ([1]; 400 mg QD 7 days, young): 0
- Insomnia, number of subjects (%) ([1]; 400 mg QD 7 days, young): 0
- Muscle hemorrhage, number of subjects (%) ([1]; 400 mg QD 7 days, young): 0
- Musculoskeletal stiffness, number of subjects (%) ([1]; 400 mg QD 7 days, young): 1 (16.7)
- Nausea, number of subjects (%) ([1]; 400 mg QD 7 days, young): 0
- Neck pain, number of subjects (%) ([1]; 400 mg QD 7 days, young): 0
- Oropharyngeal pain, number of subjects (%) ([1]; 400 mg QD 7 days, young): 0
- Subjects with any TEAEs, number of subjects (%) ([1]; 400 mg QD 7 days, young): 5 (83.3)
- Vomiting, number of subjects (%) ([1]; 400 mg QD 7 days, young): 0
- subjects withdrawn due to AEs ([1]; MAD, headache): 2
- serious adverse events (SAEs) reported ([1]; MAD, headache, considered unlikely related to KM-819): 1
- adverse effects after repeated administration [2]: did not show adverse effects
